From ChEMBL document CHEMBL4680134, “Structural optimization of natural product nordihydroguaretic acid to discover novel analogues as AcrB inhibitors” (Eur J Med Chem, 2020)
The source made the active and inactive calls. No cut-off for these calls is given here.

How the values were obtained:
[1] = biological target: T1, Multidrug efflux pump subunit AcrB (Escherichia coli (strain K12)) (UniProt P31224); assay: Inhibition of AcrB in Escherichia coli BW25113 assessed as potentiation of tetraphenylphosphonium induced antibacterial activity by measuring tetraphenylphosphonium MIC at 128 ug/ml measured after 18 hrs by checkerboard titration method (reference value: 1024 ug/ml); conditions: dose 128.0 µg/ml
T1 sequence (whole entry): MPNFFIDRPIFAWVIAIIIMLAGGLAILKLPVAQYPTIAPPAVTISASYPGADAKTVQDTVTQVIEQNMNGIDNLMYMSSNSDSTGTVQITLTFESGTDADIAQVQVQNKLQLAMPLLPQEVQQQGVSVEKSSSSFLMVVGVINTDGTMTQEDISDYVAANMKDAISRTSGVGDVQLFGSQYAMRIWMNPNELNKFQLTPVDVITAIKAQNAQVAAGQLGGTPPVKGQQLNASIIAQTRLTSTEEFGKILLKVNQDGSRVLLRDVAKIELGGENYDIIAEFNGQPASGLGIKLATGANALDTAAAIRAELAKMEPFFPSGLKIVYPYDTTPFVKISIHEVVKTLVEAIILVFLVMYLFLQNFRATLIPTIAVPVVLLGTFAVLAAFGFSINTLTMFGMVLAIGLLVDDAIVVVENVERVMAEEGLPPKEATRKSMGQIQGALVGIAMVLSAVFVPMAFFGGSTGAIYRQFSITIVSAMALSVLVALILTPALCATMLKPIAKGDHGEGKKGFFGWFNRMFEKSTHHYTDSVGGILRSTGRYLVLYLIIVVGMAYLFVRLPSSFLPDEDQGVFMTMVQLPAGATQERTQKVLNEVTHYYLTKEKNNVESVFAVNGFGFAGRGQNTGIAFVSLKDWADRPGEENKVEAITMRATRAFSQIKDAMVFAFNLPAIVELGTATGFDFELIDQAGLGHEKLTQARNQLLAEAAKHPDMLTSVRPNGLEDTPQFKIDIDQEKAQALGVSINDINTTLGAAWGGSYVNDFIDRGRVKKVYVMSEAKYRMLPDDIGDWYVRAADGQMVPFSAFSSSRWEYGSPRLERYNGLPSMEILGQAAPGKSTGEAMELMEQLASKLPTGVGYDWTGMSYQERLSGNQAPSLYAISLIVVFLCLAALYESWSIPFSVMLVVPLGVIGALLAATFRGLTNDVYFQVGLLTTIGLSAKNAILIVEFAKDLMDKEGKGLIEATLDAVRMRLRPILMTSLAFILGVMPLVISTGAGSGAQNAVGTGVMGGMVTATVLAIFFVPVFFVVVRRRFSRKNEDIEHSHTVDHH

[2] = biological target: T1, Multidrug efflux pump subunit AcrB (Escherichia coli (strain K12)); assay: Inhibition of AcrB in Escherichia coli BW25113 assessed as potentiation of tetraphenylphosphonium induced antibacterial activity by measuring tetraphenylphosphonium MIC at 256 ug/ml measured after 18 hrs by checkerboard titration method (reference value: 1024 ug/ml); conditions: dose 256.0 µg/ml
[3] = biological target: T1, Multidrug efflux pump subunit AcrB (Escherichia coli (strain K12)); assay: Inhibition of AcrB in Escherichia coli BW25113 assessed as potentiation of erythromycin induced antibacterial activity by measuring erythromycin MIC at 256 ug/ml measured after 18 hrs by checkerboard titration method (reference value: 64 ug/ml); conditions: dose 256.0 µg/ml
[4] = biological target: T1, Multidrug efflux pump subunit AcrB (Escherichia coli (strain K12)); assay: Inhibition of AcrB in Escherichia coli BW25113 assessed as reduction in glucose-induced nile red efflux at 50 to 100 uM preincubated for 15 mins followed by nile red addition and incubated for 3 hrs in shaker in presence of CCCP by fluorimetric analysis; conditions: dose 50-100 µM, time 195.0 min
Outline: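 Whole-cell efflux: wild-type and ΔAcrB cells preloaded with Nile Red, with or without compound, before fluorescence readings. Efflux triggered at 100 s with 0.2% glucose and followed by fluorometry. The ΔAcrB strain marks maximal accumulation. Triplicate experiments with different cell batches.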

[5] = biological target: T1, Multidrug efflux pump subunit AcrB (Escherichia coli (strain K12)); assay: Inhibition of AcrB in Escherichia coli BW25113 assessed as potentiation of rifampicin induced antibacterial activity by measuring rifampicin MIC at 16 ug/ml measured after 18 hrs by checkerboard titration method (reference value: 16 ug/ml); conditions: dose 16.0 µg/ml
[6] = biological target: T1, Multidrug efflux pump subunit AcrB (Escherichia coli (strain K12)); assay: Inhibition of AcrB in Escherichia coli BW25113 assessed as potentiation of rifampicin induced antibacterial activity by measuring rifampicin MIC at 128 ug/ml measured after 18 hrs by checkerboard titration method (reference value: 16 ug/ml); conditions: dose 128.0 µg/ml
[7] = biological target: T1, Multidrug efflux pump subunit AcrB (Escherichia coli (strain K12)); assay: Inhibition of AcrB in Escherichia coli BW25113 assessed as potentiation of rifampicin induced antibacterial activity by measuring rifampicin MIC at 32 ug/ml measured after 18 hrs by checkerboard titration method (reference value: 16 ug/ml); conditions: dose 32.0 µg/ml
[8] = biological target: T1, Multidrug efflux pump subunit AcrB (Escherichia coli (strain K12)); assay: Inhibition of AcrB in Escherichia coli BW25113 assessed as potentiation of tetraphenylphosphonium induced antibacterial activity by measuring tetraphenylphosphonium MIC at 64 ug/ml measured after 18 hrs by checkerboard titration method (reference value: 1024 ug/ml); conditions: dose 64.0 µg/ml
[9] = biological target: T1, Multidrug efflux pump subunit AcrB (Escherichia coli (strain K12)); assay: Inhibition of AcrB in Escherichia coli BW25113 assessed as potentiation of chloramphenicol induced antibacterial activity by measuring chloramphenicol MIC at 256 ug/ml measured after 18 hrs by checkerboard titration method (reference value: 8 ug/ml); conditions: dose 256.0 µg/ml
[10] = biological target: T1, Multidrug efflux pump subunit AcrB (Escherichia coli (strain K12)); assay: Inhibition of AcrB in Escherichia coli BW25113 assessed as potentiation of erythromycin induced antibacterial activity by measuring erythromycin MIC at 64 ug/ml measured after 18 hrs by checkerboard titration method (reference value: 64 ug/ml); conditions: dose 64.0 µg/ml
[11] = biological target: T1, Multidrug efflux pump subunit AcrB (Escherichia coli (strain K12)); assay: Inhibition of AcrB in Escherichia coli BW25113 assessed as potentiation of levofloxacin induced antibacterial activity by measuring levofloxacin MIC at 16 ug/ml measured after 18 hrs by checkerboard titration method (reference value: 0.06 ug/ml); conditions: dose 16.0 µg/ml
[12] = biological target: T1, Multidrug efflux pump subunit AcrB (Escherichia coli (strain K12)); assay: Inhibition of AcrB in Escherichia coli BW25113 assessed as potentiation of erythromycin induced antibacterial activity by measuring erythromycin MIC at 8 ug/ml measured after 18 hrs by checkerboard titration method (reference value: 64 ug/ml); conditions: dose 8.0 µg/ml
[13] = biological target: T1, Multidrug efflux pump subunit AcrB (Escherichia coli (strain K12)); assay: Inhibition of AcrB in Escherichia coli BW25113 assessed as potentiation of tetraphenylphosphonium induced antibacterial activity by measuring tetraphenylphosphonium MIC at 8 ug/ml measured after 18 hrs by checkerboard titration method (reference value: 1024 ug/ml); conditions: dose 8.0 µg/ml
[14] = biological target: T1, Multidrug efflux pump subunit AcrB (Escherichia coli (strain K12)); assay: Inhibition of AcrB in Escherichia coli BW25113 assessed as potentiation of chloramphenicol induced antibacterial activity by measuring chloramphenicol MIC at 8 ug/ml measured after 18 hrs by checkerboard titration method (reference value: 8 ug/ml); conditions: dose 8.0 µg/ml
[15] = biological target: T1, Multidrug efflux pump subunit AcrB (Escherichia coli (strain K12)); assay: Inhibition of AcrB in Escherichia coli BW25113 assessed as potentiation of levofloxacin induced antibacterial activity by measuring levofloxacin MIC at 8 ug/ml measured after 18 hrs by checkerboard titration method (reference value: 0.06 ug/ml); conditions: dose 8.0 µg/ml
[16] = biological target: T1, Multidrug efflux pump subunit AcrB (Escherichia coli (strain K12)); assay: Inhibition of AcrB in Escherichia coli BW25113 assessed as potentiation of rifampicin induced antibacterial activity by measuring rifampicin MIC at 8 ug/ml measured after 18 hrs by checkerboard titration method (reference value: 16 ug/ml); conditions: dose 8.0 µg/ml

SMILES | MIC [1] [µg/mL] | MIC [2] [µg/mL] | MIC [3] [µg/mL] | inhibition [4] | MIC [5] [µg/mL] | MIC [6] [µg/mL] | MIC [7] [µg/mL] | MIC [8] [µg/mL] | MIC [9] [µg/mL] | MIC [10] [µg/mL] | MIC [11] [µg/mL] | MIC [12] [µg/mL] | MIC [13] [µg/mL] | MIC [14] [µg/mL] | MIC [15] [µg/mL] | MIC [16] [µg/mL]
Oc1ccc(CCCCc2ccc(Br)cc2)cc1O | 512 | 512 | 64 | Active | 16 | 16 | 16 | 512 | 8 | 64 | 0.06 | – | – | – | – | –
Oc1ccc(CCCCc2ccccc2O)cc1O | 512 | 512 | 32 | – | 16 | 16 | 16 | 512 | 4 | 64 | 0.06 | – | – | – | – | –
Oc1ccc(CCCCc2ccc(O)c(O)c2)cc1O | 512 | 512 | 32 | – | 16 | 16 | 16 | 512 | 4 | 64 | 0.06 | – | – | – | – | –
O=C(NCCc1ccc(O)c(O)c1)c1ccccc1O | 512 | – | – | – | 16 | 16 | 16 | 512 | – | 64 | 0.06 | 64 | 1020 | 8 | 0.06 | 16
